STAT3 act: increases IL-6 driven STAT3 reporter signal. U3A cells, IL-6 STAT3-luciferase reporter, luminescence; 100% = signal with IL-6 EC80 alone. activation (% of control), % at 5.6 µM. 190,000 compounds, 0.91% hits. AID 871;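 active = activation above the screen-wide mean of compound activation plus 3 SD, cut at about 130% in these data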;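 note: 0% = background luminescence of wells with medium and substrate only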
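system = STAT3-luciferase reporter U3A cells | reagent = IL-6 stimulus at 33 ng/mL final | timing = 1 h compound pre-exposure, 6 h IL-6 stimulation, 37 °C | measured by = luminescence | evaluation = % activation versus median of IL-6-stimulated wells | control set = IL-6-only wells as 100% reference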
ABCB6 inh MLPCN: blocks the human ABCB6 transporter; K562-ABCB6 porphyrin accumulation, flow cytometry, 1 h; stronger effect = lower value; Q9NP58; fluorescence ratio to DMSO, % at 10 µM; 360,000 compounds, 0.19% hits;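 active = fluorescence ratio to DMSO below 75%, the collection mean minus 3 SD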;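 note: signal is porphyrin accumulated inside mitochondria; 100% equals median channel fluorescence of DMSO control wells; lower ratio means ABCB6 inhibition with less porphyrin fluorescence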
AHR activator: human AHR activation; P35869; AHR-responsive luciferase reporter cells, luminescence; activation, % at 5 µM; 320,000 compounds, 2.5% hits; in the data active = activation above about 47%;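 note: 0% = vehicle wells and 100% = reference agonist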
FXN GAA850 act: increases GAA850 frataxin promoter reporter activity; HEK293 lucGAA850 FXN promoter luciferase reporter, 24 h; percent of 10 µM SAHA response; activation, % at 6 µM; 360,000 compounds, 0.56% hits; AID 540364;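 active = activation above the average of all compounds screened plus 3 SD, cutoff fixed separately per campaign, cut at about 7.5% in these data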;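 note: 0% = DMSO wells and 100% = 10 µM SAHA wells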
Starred values were filed as active, the others as inactive; nt = no result given. Sampled rows, rich in hits. Any-hit rate of the full collection: about 3.3%.

SMILES | STAT3 act | ABCB6 inh MLPCN | AHR activator | FXN GAA850 act
COc1ccccc1CNC(=O)c1cc(C)nc2ccccc12 | nt | 92 | 4 | -2
O=C1COc2ccc(-c3csc(NCC4CCCO4)n3)cc2N1 (stereo not given) | 100 | 112 | 77* | 1
Cc1cc(N)n(-c2nc(-c3cccnc3)nc3ccccc23)n1 | 102 | 90 | 61* | -3
CCC(C)[C@H](NC(=O)NCCCn1ccnc1)C(=O)OC (stereo not given in full) | 99 | 106 | 0 | 1
Cc1cc(NCCCN2CCOCC2)n2c(nc3ccccc32)c1C#N | 93 | 100 | 73* | 0
CCCn1nnc(NC(=S)NC(=O)c2ccccc2OC)n1 | nt | 87 | 57* | 2
COc1cccc(NC(=O)CSc2nnc(NC(=O)C3CC3)s2)c1 | nt | 100 | 4 | 1
CCCc1c(C(=O)N/N=C/c2cccs2)nnn1-c1nonc1N | nt | 101 | 61* | -2
CCOc1ncccc1C(=O)Nc1cccc(-c2nc3cccnc3s2)c1 | nt | 89 | 50* | 3
OCc1ccc(-c2cncc3nccn23)cc1 | nt | 96 | nt | 3
NCC(c1ccccc1Cl)c1c[nH]c2ccccc12 (stereo not given) | nt | 97 | 57* | 0
CSc1cccc(NC(=O)CC(C)n2ccnc2)c1 (stereo not given) | nt | 104 | 58* | 0
Cc1cccc(OCCNc2nc3c(c(=O)n(C)c(=O)n3C)n2C)c1 | 83 | 94 | 40 | 0
CC(=O)c1cccc(Nc2cc(C)nc3ccccc23)c1 | nt | 94 | 18 | -1
CCc1ccc(N2C(=O)Cc3c2nc(N)c(C#N)c3N)cc1 | 115 | 106 | 52* | 4
CCC(=O)Nc1cccc(NC(=S)NC(=O)c2cccs2)c1 | 109 | 96 | 50* | 5
COc1cc(NC(=O)c2cccc(F)c2)cc(OC)c1OC | 105 | 98 | 63* | 2
COc1ccccc1NC(=S)c1ccccc1 | 101 | 101 | 6 | 1
CCOC(=O)c1[nH]cc(-c2ccccc2)c1N1CCOCC1 | 108 | 98 | 49* | 1
COC(=O)C(NC(=O)c1ccccc1)=C1CCCCC1 | 104 | 74* | 4 | -1
COc1ccc(Nc2nc(-c3cccs3)nc3ccccc23)cc1 | 92 | 94 | -3 | 0
COc1ccc(/C=C(/C#N)c2cccnc2)cc1OC | 100 | 102 | 64* | 2
C=C1CCN([C@@H](Cc2ccccc2)C(=O)NCc2ccc(Cl)c(Cl)c2)S(=O)(=O)c2ccccc21 | nt | 101 | 5 | 0
COC(=O)c1ccccc1S(=O)(=O)NNC(=O)c1ccccc1-n1cccc1 | nt | 91 | 17 | 2
CCC(=O)Nc1c(C#N)c2nc3ccccc3nc2n1C1CCCCC1 | 104 | 98 | 2 | 3
SMILES | STAT3 act | ABCB6 inh MLPCN | AHR activator | FXN GAA850 act
Cc1cccc2[nH]c3c(N4CCC5(CC4)OCCO5)ncnc3c12 | 128 | 93 | 35 | -7
CC(C(=O)Nc1nc(-c2ccc(F)c(F)c2)cs1)N1C(=O)C2CC=CCC2C1=O (stereo not given) | nt | 98 | 2 | -1
COC(=O)CCCC[C@@H]1O[C@H](CCc2ccccc2)Cc2[nH][nH]c(=O)c21 | nt | 97 | nt | nt
COc1ccc(N(CC(=O)NCCSC2CCCCC2)S(=O)(=O)c2ccccc2)cc1OC | nt | 103 | -1 | 2
Oc1cccc(C=Nc2cccc3ccccc23)c1O | nt | 133 | 51* | 6
COc1ccc(-c2cc3nc(NCCCN(C)C)n(C)c(=O)c3s2)cc1OC | nt | 102 | nt | 0
CC1=NC(C)(C)CC2CCC(O)C12 (stereo not given) | nt | 97 | nt | 0
COc1ccc(C)cc1Nc1n[n+](-c2ccccc2)c(-c2ccc(C(=O)O)cc2)s1 | nt | 92 | 48* | 0
Cc1noc(C)c1COc1ccccc1C(=O)NC(C)c1ccc(F)cc1 (stereo not given) | nt | 102 | nt | 0
Cc1ccc(/C=c2\sc3nc(-c4ccco4)nn3c2=O)o1 | 109 | 109 | 13 | -1
CCOC(=O)CSc1nc2ccccc2c(=O)[nH]1 | 94 | 96 | 1 | 0
COCCNc1oc(/C=C/c2ccccc2)nc1C#N | nt | 97 | 47 | 5
COc1ccccc1C(=O)NNC(=S)NC(=O)c1sc2ccccc2c1Cl | 115 | 100 | 48* | 2
CCOc1ccc(NC(=O)c2c(OC)cccc2OC)cc1 | 107 | 101 | 51* | 0
CN(CCn1ccnc1)Cc1cn(-c2ccccc2)nc1-c1ccc2c(c1)OCO2 | 108 | 90 | 55* | -2
Cc1nc(CSc2n[nH]c(=O)n2-c2cccc(F)c2)cs1 | nt | 104 | 0 | -1
O=C(Nc1nc(-c2ccc(-c3ccccc3)cc2)cs1)c1cc([N+](=O)[O-])ccc1N1CCOCC1 | 103 | 102 | -1 | 1
NS(=O)(=O)c1ccc(N=Nc2c(O)ccc3ccccc23)cc1 | 70 | 100 | 4 | 7
CCc1cccc(NC(=O)CCC(=O)N2CCSc3ccccc32)c1 | nt | 97 | 2 | -1
O=C(N/N=C/c1c[nH]c2ccccc12)c1cc(Br)ccc1O | nt | 99 | 77* | 2
CCCCNC(=O)c1ccc2c(c1)C(=O)N(Cc1ccncc1)C2=O | nt | 109 | nt | -1
COc1ccccc1NC(=S)N(Cc1ccco1)Cc1cc2cc(C)cc(C)c2[nH]c1=O | 100 | 103 | 72* | -2
Cc1ccc(CN(C(=O)N2CCN(C)CC2)S(=O)(=O)c2ccc(C)cc2)cc1 | nt | 99 | 8 | 1
CCOC(=O)c1ccc(NC(=O)N2CCN(Cc3ccccc3)CC2)cc1 | 133* | 87 | 4 | -1
COc1ccccc1NC(=O)c1ccc2nsnc2c1 | nt | 99 | 56* | 5
SMILES | STAT3 act | ABCB6 inh MLPCN | AHR activator | FXN GAA850 act
CN(C)CCNS(=O)(=O)c1ccc(N2CCN(c3ccc(F)cc3)CC2)c([N+](=O)[O-])c1 | 97 | 99 | 1 | 0
Cc1ccc(O)c(NC(=O)C2CC(c3cccc(Br)c3)=NO2)c1 (stereo not given) | nt | 96 | 6 | 1
CCCNC(=S)NNC(=O)c1cc(-c2cccnc2)nc2ccccc12 | nt | 106 | 25 | 1
Cc1nc(NC(=O)c2ccc(F)cc2)nc2cc3c(cc12)OCO3 | 100 | 103 | 65* | 0
CC(=O)c1c(C(C)=O)c(C)n(-c2nc(-c3ccc(Br)cc3)c(C)s2)c1C | 100 | 95 | 56* | 1
Brc1ccc(N=Cc2ccccn2)cc1 | 94 | 99 | 55* | 2
C=CCC1=C/C(=C\c2c(N)n3nc(CC(=O)N4CCCC4)sc3nc2=O)C=C(OC)C1=O | nt | 98 | 2 | 2
Cc1c(/C=N/NC(=O)c2cccnc2)c2ccccn2c1C(=O)c1ccc(F)cc1 | 100 | nt | 73* | nt
c1ccc(N2CC3CCc4ccccc4C3=N2)cc1 (stereo not given) | nt | 99 | 57* | 3
COc1ccc(Nc2nc(OC)nc(N3CCOCC3)n2)cc1 | 82 | 100 | 51* | 3
